ChEMBL document CHEMBL1821698, “Synthesis and biological activities of (R)- and (S)-N-(4-Methoxyphenyl)-N,2,6-trimethyl-6,7-dihydro-5H-cyclopenta[d]pyrimidin-4-aminium chloride as potent cytotoxic antitubulin agents” (J Med Chem, 2011)
Calls of active or inactive are those of the source. The calls are words filed in the database; no cut-off is given here.

How the values were obtained:
tubulin (Bos taurus) [1] = assay: Displacement of [3H]colchicine from bovine brain tubulin at 5 uM
SK-OV-3 [2] = assay: Antiproliferative activity against MDR-1-6/6 overexpressing human SKOV3 cells; format: functional, cell-based
SK-OV-3 [3] = assay: Antiproliferative activity against human SKOV3 cells; format: functional, cell-based
HeLa [4] = assay: Relative resistance ratio of IC50 for beta3-tubulin overexpressing human HeLa cells to IC50 for human HeLa cells; format: functional
[5] = Inhibition of bovine brain tubulin assembly
[6] = Inhibition of microtubule polymerization in A-10 cells; settings: A10
tubulin (Bos taurus) [7] = assay: Displacement of [3H]colchicine from bovine brain tubulin using purified tubulin at 1 uM
HeLa [8] = assay: Antiproliferative activity against human HeLa cells; format: functional, cell-based
[9] = Ratio of EC50 for microtubule depolymerization in A-10 cells to IC50 for human MDA-MB-435 cells
HeLa [10] = assay: Antiproliferative activity against beta3-tubulin overexpressing human HeLa cells; format: functional, cell-based
MDA-MB-435 [11] = assay: Antiproliferative activity against human MDA-MB-435 cells by SRB assay; format: functional, cell-based
How it was run: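 SRB assay on drug-sensitive MDA-MB-435 cells; IC50 is the concentration giving 50% inhibition of proliferation, n = 3.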

MDA-MB-435 [12] = assay: Cell cycle arrest in human MDA-MB-435 cells assessed as accumulation of cells at G2/M phase at 3 times IC50 after 18 hrs by flow cytometry; format: functional
SK-OV-3 [13] = assay: Relative resistance ratio of IC50 for MDR-1-6/6 overexpressing human SKOV3 cells to IC50 for human SKOV3 cells; format: functional
MDA-MB-435 [14] = assay: Cell cycle arrest in human MDA-MB-435 cells assessed as accumulation of cells at subG1 phase at 3 times IC50 after 18 hrs by flow cytometry; format: functional, cell-based

| IC50 (SK-OV-3 [2]) [nM] | IC50 (SK-OV-3 [3]) [nM] | IC50 [5] [nM] | EC50 [6] [nM] | IC50 (HeLa [8]) [nM] | IC50 (HeLa [10]) [nM] | IC50 (MDA-MB-435 [11]) [nM] | SMILES | inhibition (tubulin (Bos taurus) [1]) [%] | Ratio IC50 (HeLa [4]) | inhibition (tubulin (Bos taurus) [7]) [%] | Ratio [9] | Activity (MDA-MB-435 [12]) [%] | Ratio IC50 (SK-OV-3 [13]) | Activity (MDA-MB-435 [14]) |
| --- | --- | --- | --- | --- | --- | --- | --- | --- | --- | --- | --- | --- | --- | --- |
| 120 | 85.9 | 2100 | 278 | 92.9 | 67.7 | 51 | COc1ccc(N(C)c2nc(C)nc3c2C[C@@H](C)C3)cc1.Cl | 77 | 0.7 | 37 | 5 | 91.4 | 1.4 |  |
| 4880 | 2.95 |  |  |  |  |  | CC(=O)O[C@H]1C(=O)[C@@]2(C)[C@H]([C@H](OC(=O)c3ccccc3)[C@]3(O)C[C@H](OC(=O)[C@H](O)[C@@H](NC(=O)c4ccccc4)c4ccccc4)C(C)=C1C3(C)C)[C@]1(OC(C)=O)CO[C@@H]1C[C@@H]2O [PACLITAXEL] |  |  |  |  |  |  |  |
| 60.9 | 34.5 | 1500 | 56 | 37.3 | 23.9 | 17 | COc1ccc(N(C)c2nc(C)nc3c2CC(C)C3)cc1.Cl (racemic) | 87 | 0.6 | 59 | 3 | 65.9 | 1.8 | Active |
| 62.6 | 16.4 | 1300 | 23 | 19 | 13.3 | 12 | COc1ccc(N(C)c2nc(C)nc3c2C[C@H](C)C3)cc1.Cl | 93 | 0.7 | 70 | 2 | 49.2 | 3.8 | Active |

| SMILES | IC50 (SK-OV-3 [2]) [nM] | IC50 (SK-OV-3 [3]) [nM] | IC50 [5] [nM] | EC50 [6] [nM] | IC50 (HeLa [8]) [nM] | IC50 (HeLa [10]) [nM] | IC50 (MDA-MB-435 [11]) [nM] | inhibition (tubulin (Bos taurus) [1]) [%] | Ratio IC50 (HeLa [4]) | inhibition (tubulin (Bos taurus) [7]) [%] | Ratio [9] | Activity (MDA-MB-435 [12]) [%] | Ratio IC50 (SK-OV-3 [13]) | Activity (MDA-MB-435 [14]) |
| --- | --- | --- | --- | --- | --- | --- | --- | --- | --- | --- | --- | --- | --- | --- |
| COc1ccc(/C=C\c2cc(OC)c(OC)c(OC)c2)cc1O [COMBRETASTATIN A4] | 22 | 6.05 |  | 13 |  |  | 3.4 | 98 |  | 85 |  | 88.4 |  |  |
